“Also recorded” adds a separate entry of the source.
Assays:
[1] = system: viruses with an alanine residue substituted for Glu 429; assay: Enhancement of infection of Cf2Th-CCR5 cells, Glu 429 to alanine virus; assay type: cell-based, HIV-1; conditions: Glu 429 replaced with alanine
[2] = system: recombinant HIV-1 with the wild-type HIV-1YU2 envelope glycoproteins; assay: Enhancement of infection of CD4-negative Cf2Th-CCR5 cells, w.t. YU2 virus; assay type: cell-based
D368A mutant viruses = assay: Enhancement of infection of Cf2Th-CCR5 cells, D368A virus; assay type: cell-based, HIV-1; conditions: CD4−CCR5+ target cells; D368A envelope glycoproteins
[3] = system: Viruses with the S375A envelope glycoproteins; assay: Inhibition of infection of Cf2Th-CD4/CCR5 cells, S375A virus; assay type: cell-based, HIV-1
How it was run: (§1)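 Cf2Th-CD4/CCR5 cells were seeded at 6×10^3/well 24 h ahead. Luciferase viruses bearing YU2 Env (w.t. or S375A) or control A-MLV Env were premixed with test compound (1 to 100 μM) for 30 min at 37°C, then added to the cells for 48 h at 37°C. Luciferase was read after freeze-thaw lysis. Infection was expressed relative to no compound. IC50 is the mean ± SD of five independent experiments, each run in triplicate.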

[4] = system: viruses with the w.t. YU2 envelope glycoproteins; assay: Inhibition of infection of Cf2Th-CD4/CCR5 cells, w.t. YU2 virus; assay type: cell-based, HIV-1; conditions: for IC50: read-out: 50% inhibitory concentration (IC50), Cf2Th-CD4/CCR5 cells, w.t. YU2 envelope glycoproteins
How it was run: as §1

[5] = system: viruses with the S375W mutant envelope glycoproteins; assay: Enhancement of infection of Cf2Th-CCR5 cells, S375W virus; assay type: cell-based, HIV-1
[6] = system: viruses with Glu 429 replaced with a lysine residue; assay: Enhancement of infection of Cf2Th-CCR5 cells, Glu 429 to lysine virus; assay type: cell-based, HIV-1; conditions: Glu 429 replaced with lysine
[7] = target: gp120 core bound to the 17b antibody; assay: Thermodynamic cycle by isothermal titration calorimetry, gp120 core bound to 17b; assay type: binding, HIV-1
HXBc2 gp120 = HXBc2 gp120 (Human immunodeficiency virus type 1 group M subtype B, UniProt P04578); assay: Direct binding of 3H-labeled NBD-556, HXBc2 gp120; parameters: species or system HIV-1
[8] = system: viruses with the S375A change; assay: Enhancement of infection of Cf2Th-CCR5 cells, S375A virus; assay type: cell-based, HIV-1; conditions: S375A envelope glycoproteins, compared with w.t.
gp120 core-17b complex = assay: BIAcore analysis; assay type: binding, HIV-1; conditions: data not shown
[9] = system: viruses containing a chimeric HIV-1 envelope glycoprotein (HX(YU2 V3)); assay: Enhancement of infection of Cf2Th-CCR5 cells, HX; assay type: cell-based
[10] = system: viruses with the KB9 envelope glycoproteins; assay: Entry into CD4-negative Cf2Th-CXCR4 cells, KB9 virus; assay type: cell-based, HIV-1; conditions: data not shown
[11] = system: envelope glycoproteins of the laboratory-adapted CXCR4-using (X4) HIV-1 isolate, HXBc2; assay: Entry into CD4-negative Cf2Th-CXCR4 cells, HXBc2 virus; assay type: cell-based; conditions: data not shown
[12] = system: YU2, HXBc2 and HX(YU2 V3) gp120 glycoproteins; assay: Direct binding of 3H-labeled BMS-806 to gp120 variants; parameters: species or system HIV-1; conditions: all three gp120 glycoproteins

Row | Compound | virus-enhancing activity (in words) [1] | enhancement of HIV-1 entry/infection of CCR5+ cells (in words) [2] | enhancement of infectivity (in words) (D368A mutant viruses) | IC50 [3] | IC50 [4] | inhibition of HIV-1YU2 infection of cells expressing CD4 and CCR5 (in words) ([4]; specificity versus A-MLV envelope glycoproteins) | enhancement of infection (in words) [5] | activation of infection (in words) [6] | Kd ([7]; gp120 core bound to the 17b antibody, isothermal titration calorimetry) | increase in affinity for the gp120 core bound to the 17b antibody ([7]; versus gp120 core alone) | direct binding of 3H-labeled NBD-556 (in words) (HXBc2 gp120) | enhancement of infection (in words) [8] | Kd (gp120 core-17b complex) | enhancement of infection (in words) [9] | enhancement of entry (in words) [10] | enhancement of entry (in words) [11] | direct binding of 3H-labeled BMS-806 (in words) [12]
1 | CC1(C)CC(NC(=O)C(=O)Nc2ccc(Cl)c(F)c2)CC(C)(C)N1 [JRC-II-191] | significantly diminished | most potent stimulation of HIV-1 infection; also recorded: activated HIV-1 infection | enhanced | 10 to 20 µM | 54 µM | specifically inhibited | did not activate the entry | eliminated the activation of infection |  |  |  |  |  |  |  |  | 
2 | CC1(C)CC(NC(=O)C(=O)Nc2ccc(Br)cc2)CC(C)(C)N1 [NBD-557] | significantly diminished | comparably to NBD-556 | not enhanced |  |  |  | did not activate the entry | eliminated the activation of infection |  |  |  |  |  |  |  |  | 
3 | CC1(C)CC(NC(=O)C(=O)Nc2ccc(Cl)cc2)CC(C)(C)N1 [NBD-556] | less disruptive | significant enhancement | enhanced | 10 to 20 µM | 100 µM |  | not enhanced | eliminated the activation of infection | 1500 nM | approximately 25 fold | only moderately | greater enhancement | 6.6 µM | dramatically enhanced infection | did not enhance | not functionally enhanced | 
4 | COc1ccnc2[nH]cc(C(=O)C(=O)N3CCN(C(=O)c4ccccc4)C[C@H]3C)c12 [BMS-806] |  |  |  |  |  |  |  |  |  |  |  |  |  |  |  |  | similarly

From PMC2597202 (Structure (London, England : 1993), 2008)
